Tests used:
[1] = species: Homo sapiens; assay: Inhibition of acid-induced fibrillogenesis of human Transthyretin Y78F mutant expressed in Escherichia coli BL21 (DE3) cells assessed as reduction in fibril formation at 40 uM incubated for 30 mins by kinetic turbidimetric assay relative to control
How it was run: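 TTR-Y78F (final 0.4 mg/mL) preincubated 30 min at 37 °C with ligand up to 40 μM in 5% DMSO at pH 7.6. Aggregation triggered by pH 4.2 acetate buffer, then A340 followed for 1.5 h at 37 °C. From the exponential fit of initial rate versus concentration, RA% is the reduction in initial rate at high inhibitor concentration relative to no inhibitor.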

[2] = Inhibition of acid-induced fibrillogenesis of human Transthyretin Y78F mutant expressed in Escherichia coli BL21 (DE3) cells assessed as inhibition of fibril formation incubated for 30 mins by kinetic turbidimetric assay
How it was run: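 TTR-Y78F in 20 mM K phosphate, 100 mM KCl, 1 mM EDTA, pH 7.6, preincubated with inhibitor 0–40 μM (final 5% DMSO) 30 min at 37 °C with shaking. Acidified with 400 mM KAcO/100 mM KCl/1 mM EDTA pH 4.2 to final 0.4 mg/mL TTR. A340 read at 1-min intervals for 1.5 h at 37 °C. Initial rates fitted to v0 = A + B·e^(−C[I]) to give IC50.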

Row | Structure (SMILES) | inhibition [1] [%] | IC50 [2] [µM]
1 | COc1cc(F)ccc1-c1cc(Br)c(O)c(C(=O)O)c1 | 95.5 | 5.2
2 | O=C(O)c1cc(-c2ccc(Cl)cc2F)ccc1O | 77.3 | 21.7
3 | O=C(O)c1cc(-c2c(F)cc(F)cc2Cl)cc(I)c1O | 91 | 4.6
4 | O=C(O)c1cc(-c2ccc(Cl)cc2F)cc(I)c1O | 88.5 | 3.9
5 | O=C(O)c1cc(-c2ccc(F)cc2C(F)(F)F)ccc1O | 60.4 | 23.1
6 | O=C(O)c1cc(-c2ccc(F)cc2F)cc(I)c1O | 94 | 4.2
7 | COc1cc(F)ccc1-c1cc(I)c(O)c(C(=O)O)c1 | 90.3 | 5.3
8 | COC(=O)CCNC(=O)c1cc(-c2c(F)cc(F)cc2Cl)cc(I)c1O | 90 | 3.7
9 | O=C(O)c1cc(-c2ccc(F)cc2C(F)(F)F)cc(I)c1O | 87 | 7.2
10 | CCOc1cc(F)ccc1-c1cc(I)c(O)c(C(=O)O)c1 | 91.1 | 5.1
11 | O=C(O)c1cc(-c2c(F)cc(F)cc2Cl)cc(Br)c1O | 89 | 3.6
12 | COC(=O)[C@@H](C)NC(=O)c1cc(-c2c(F)cc(F)cc2Cl)cc(I)c1O | 89 | 6
13 | CCOc1cc(F)ccc1-c1cc(Br)c(O)c(C(=O)O)c1 | 89.9 | 4.3
14 | O=C(O)c1cc(-c2c(F)cc(F)cc2Cl)ccc1O | 89.1 | 7.2
15 | CCOc1cc(F)ccc1-c1ccc(O)c(C(=O)O)c1 | 88.8 | 6.1
16 | COc1cc(F)ccc1-c1ccc(O)c(C(=O)O)c1 | 87.8 | 6
